Assay results as given in ChEMBL document CHEMBL3797186, “Single Residue Substitutions That Confer Voltage-Gated Sodium Ion Channel Subtype Selectivity in the NaV1.7 Inhibitory Peptide GpTx-1” (J Med Chem, 2016).
pIC50: −log10 of the molar value. Positions of bridges follow the written chain, without caps; N, C: chain ends. Residues, ends and D or L forms follow the SMILES beside them.

Biological target: Sodium channel protein type 5 subunit alpha (Homo sapiens, UniProt Q14524)
Test: Inhibition of human Nav1.5 expressed in HEK293 cells assessed as inward peak current by ion-works quattro patch clamp electrophysiology method
Type: cell-based
In short: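 Stable HEK293 line expressing human NaV1.5, recorded by population patch clamp on the IonWorks Quattro.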

Chain of Sodium channel protein type 5 subunit alpha (Q14524 whole entry): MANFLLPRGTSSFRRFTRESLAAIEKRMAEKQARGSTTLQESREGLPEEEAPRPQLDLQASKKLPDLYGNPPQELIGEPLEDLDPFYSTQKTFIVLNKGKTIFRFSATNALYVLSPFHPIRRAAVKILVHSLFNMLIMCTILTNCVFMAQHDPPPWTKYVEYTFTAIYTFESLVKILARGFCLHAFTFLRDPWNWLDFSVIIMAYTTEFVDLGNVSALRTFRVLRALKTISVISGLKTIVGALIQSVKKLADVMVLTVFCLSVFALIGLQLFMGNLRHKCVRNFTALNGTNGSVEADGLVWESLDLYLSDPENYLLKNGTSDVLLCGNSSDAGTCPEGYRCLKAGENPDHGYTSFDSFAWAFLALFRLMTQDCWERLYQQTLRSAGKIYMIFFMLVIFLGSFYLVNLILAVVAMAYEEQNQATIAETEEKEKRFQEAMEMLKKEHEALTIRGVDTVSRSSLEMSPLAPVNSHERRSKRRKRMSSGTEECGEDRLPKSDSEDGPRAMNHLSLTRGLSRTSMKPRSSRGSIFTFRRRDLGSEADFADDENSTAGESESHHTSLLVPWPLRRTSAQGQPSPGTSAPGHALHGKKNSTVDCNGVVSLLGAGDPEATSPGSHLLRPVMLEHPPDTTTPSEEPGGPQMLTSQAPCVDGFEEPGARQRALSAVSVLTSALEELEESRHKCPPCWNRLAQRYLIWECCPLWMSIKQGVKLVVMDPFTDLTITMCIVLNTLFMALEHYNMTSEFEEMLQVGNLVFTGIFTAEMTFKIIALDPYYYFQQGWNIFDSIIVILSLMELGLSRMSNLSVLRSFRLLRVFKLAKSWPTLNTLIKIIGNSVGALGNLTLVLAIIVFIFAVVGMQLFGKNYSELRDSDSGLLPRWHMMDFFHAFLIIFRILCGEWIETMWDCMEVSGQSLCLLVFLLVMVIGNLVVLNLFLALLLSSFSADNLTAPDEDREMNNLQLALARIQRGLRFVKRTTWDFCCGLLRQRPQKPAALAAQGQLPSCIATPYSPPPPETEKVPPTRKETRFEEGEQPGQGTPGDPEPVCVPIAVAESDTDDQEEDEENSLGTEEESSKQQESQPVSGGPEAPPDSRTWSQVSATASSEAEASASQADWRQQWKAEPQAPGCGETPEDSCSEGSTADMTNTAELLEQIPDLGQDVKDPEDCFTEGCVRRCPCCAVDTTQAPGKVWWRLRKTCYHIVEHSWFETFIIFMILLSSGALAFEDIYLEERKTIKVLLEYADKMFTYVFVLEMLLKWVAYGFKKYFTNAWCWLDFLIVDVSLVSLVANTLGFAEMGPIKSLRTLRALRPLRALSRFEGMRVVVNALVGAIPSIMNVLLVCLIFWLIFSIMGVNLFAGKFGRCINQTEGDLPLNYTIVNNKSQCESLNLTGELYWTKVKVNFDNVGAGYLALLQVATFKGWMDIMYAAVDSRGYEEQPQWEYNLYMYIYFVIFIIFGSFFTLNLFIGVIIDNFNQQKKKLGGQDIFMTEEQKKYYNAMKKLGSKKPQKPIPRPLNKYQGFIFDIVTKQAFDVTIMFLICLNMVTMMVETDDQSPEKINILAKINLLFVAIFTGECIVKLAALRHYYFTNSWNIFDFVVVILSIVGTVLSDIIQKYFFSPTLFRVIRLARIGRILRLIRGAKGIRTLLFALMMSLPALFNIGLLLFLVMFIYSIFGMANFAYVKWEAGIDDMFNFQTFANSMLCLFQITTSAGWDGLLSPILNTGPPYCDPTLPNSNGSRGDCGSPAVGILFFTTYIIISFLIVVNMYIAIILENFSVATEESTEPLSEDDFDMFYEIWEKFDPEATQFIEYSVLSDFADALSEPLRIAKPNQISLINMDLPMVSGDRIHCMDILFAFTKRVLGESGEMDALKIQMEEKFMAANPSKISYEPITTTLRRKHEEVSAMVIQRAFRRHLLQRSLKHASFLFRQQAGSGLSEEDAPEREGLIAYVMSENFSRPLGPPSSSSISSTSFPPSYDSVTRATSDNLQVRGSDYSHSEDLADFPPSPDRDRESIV

SMILES	pIC50
CSCC[C@@H]1NC(=O)[C@H](Cc2ccccc2)NC(=O)CNC(=O)[C@H](CC(C)C)NC(=O)[C@@H](NC(=O)[C@@H](N)CC(=O)O)CSSC[C@@H]2NC(=O)[C@@H]3CSSC[C@@H](C(=O)N[C@@H](CCCCN)C(=O)N[C@@H](Cc4ccc(O)cc4)C(=O)N[C@H](C(=O)N[C@@H](Cc4ccccc4)C(N)=O)C(C)C)NC(=O)[C@H](Cc4c[nH]c5ccccc45)NC(=O)[C@H](CCCCN)NC(=O)[C@H](Cc4cnc[nH]4)NC(=O)[C@H]([C@@H](C)O)NC(=O)[C@H](CCCNC(=N)N)NC(=O)[C@H](CO)NC(=O)[C@H](CSSC[C@H](NC(=O)[C@H](CCCCN)NC(=O)[C@H](CCCNC(=N)N)NC1=O)C(=O)N[C@@H](Cc1ccc(C(=O)O)cc1)C(=O)N1CCC[C@H]1C(=O)N[C@@H](CC(=O)O)C(=O)N[C@@H](CC(N)=O)C(=O)N[C@@H](CC(=O)O)C(=O)N[C@@H](CCCCN)C(=O)N3)NC(=O)[C@H](C(C)C)NC(=O)[C@H](CC(C)C)NC(=O)[C@H](CC(N)=O)NC(=O)[C@@H]1CCCN1C(=O)[C@H](CCCNC(=N)N)NC2=O	< 5.32
CC[C@H](C)[C@@H]1NC(=O)[C@@H]2CSSC[C@@H]3NC(=O)[C@H](C(C)C)NC(=O)[C@H](CC(C)C)NC(=O)[C@H](CC(N)=O)NC(=O)[C@@H]4CCCN4C(=O)[C@H](CCCNC(=N)N)NC(=O)[C@H](CSSC[C@H](NC(=O)[C@@H](N)CC(=O)O)C(=O)N[C@@H](CC(C)C)C(=O)NCC(=O)N[C@@H](Cc4ccccc4)C(=O)N[C@@H](CCSC)C(=O)N[C@@H](CCCNC(=N)N)C(=O)N[C@@H](CCCCN)C(=O)N2)NC(=O)[C@H](CSSC[C@@H](C(=O)N[C@@H](CCCCN)C(=O)N[C@@H](Cc2ccc(O)cc2)C(=O)N[C@H](C(=O)N[C@@H](Cc2ccccc2)C(N)=O)C(C)C)NC(=O)[C@H](Cc2c[nH]c4ccccc24)NC(=O)[C@H](CCCCN)NC(=O)[C@H](Cc2c[nH]c4ccccc24)NC(=O)[C@H]([C@@H](C)O)NC(=O)[C@H](CCCNC(=N)N)NC(=O)[C@H](CO)NC3=O)NC(=O)[C@H](CCCCN)NC(=O)[C@H](CC(=O)O)NC(=O)[C@H](CC(N)=O)NC(=O)[C@H](CC(=O)O)NC(=O)[C@@H]2CCCN2C1=O (H-DCLGFMRKCIPDNDKCCRPNLVCSRTWKWCKYVF-NH2; disulfide 2-17, 9-23, 16-30)	< 5.30
CSCC[C@@H]1NC(=O)[C@H](Cc2ccccc2)NC(=O)CNC(=O)[C@H](CC(C)C)NC(=O)[C@@H](NC(=O)[C@@H](N)CC(=O)O)CSSC[C@@H]2NC(=O)[C@@H]3CSSC[C@@H](C(=O)N[C@@H](CCCCN)C(=O)N[C@@H](Cc4ccc(O)cc4)C(=O)N[C@H](C(=O)N[C@@H](Cc4ccccc4)C(N)=O)C(C)C)NC(=O)[C@H](Cc4c[nH]c5ccccc45)NC(=O)[C@H](CCCCN)NC(=O)[C@H](Cc4cnc[nH]4)NC(=O)[C@H]([C@@H](C)O)NC(=O)[C@H](CCCNC(=N)N)NC(=O)[C@H](CO)NC(=O)[C@H](CSSC[C@H](NC(=O)[C@H](CCCCN)NC(=O)[C@H](CCCNC(=N)N)NC1=O)C(=O)N[C@@H](C(C)C)C(=O)N1CCC[C@H]1C(=O)N[C@@H](CC(=O)O)C(=O)N[C@@H](CC(N)=O)C(=O)N[C@@H](CC(=O)O)C(=O)N[C@@H](CCCCN)C(=O)N3)NC(=O)[C@H](C(C)C)NC(=O)[C@H](CC(C)C)NC(=O)[C@H](CC(N)=O)NC(=O)[C@@H]1CCCN1C(=O)[C@H](CCCNC(=N)N)NC2=O (H-DCLGFMRKCVPDNDKCCRPNLVCSRTHKWCKYVF-NH2; disulfide 2-17, 9-23, 16-30)	< 5.30
CSCC[C@@H]1NC(=O)[C@H](Cc2ccccc2)NC(=O)CNC(=O)[C@H](CC(C)C)NC(=O)[C@@H](NC(=O)[C@@H](N)CC(=O)O)CSSC[C@@H]2NC(=O)[C@@H]3CSSC[C@@H](C(=O)N[C@@H](CCCCN)C(=O)N[C@@H](Cc4ccc(O)cc4)C(=O)N[C@H](C(=O)N[C@@H](Cc4ccccc4)C(N)=O)C(C)C)NC(=O)[C@H](Cc4c[nH]c5ccccc45)NC(=O)[C@H](CCCCN)NC(=O)[C@H](Cc4cnc[nH]4)NC(=O)[C@H]([C@@H](C)O)NC(=O)[C@H](CCCNC(=N)N)NC(=O)[C@H](CO)NC(=O)[C@H](CSSC[C@H](NC(=O)[C@H](CCCCN)NC(=O)[C@H](CCCNC(=N)N)NC1=O)C(=O)N[C@@H](Cc1ccc(O)cc1)C(=O)N1CCC[C@H]1C(=O)N[C@@H](CC(=O)O)C(=O)N[C@@H](CC(N)=O)C(=O)N[C@@H](CC(=O)O)C(=O)N[C@@H](CCCCN)C(=O)N3)NC(=O)[C@H](C(C)C)NC(=O)[C@H](CC(C)C)NC(=O)[C@H](CC(N)=O)NC(=O)[C@@H]1CCCN1C(=O)[C@H](CCCNC(=N)N)NC2=O (H-DCLGFMRKCYPDNDKCCRPNLVCSRTHKWCKYVF-NH2; disulfide 2-17, 9-23, 16-30)	< 5.30
CC[C@H](C)[C@@H]1NC(=O)[C@@H]2CSSC[C@@H]3NC(=O)[C@H](C(C)C)NC(=O)[C@H](CC(C)C)NC(=O)[C@H](CC(N)=O)NC(=O)[C@@H]4CCCN4C(=O)[C@H](CCCNC(=N)N)NC(=O)[C@H](CSSC[C@H](NC(=O)[C@@H](N)CC(=O)O)C(=O)N[C@@H](CC(C)C)C(=O)NCC(=O)N[C@@H](Cc4ccccc4)C(=O)N[C@@H](CCSC)C(=O)N[C@@H](CCCNC(=N)N)C(=O)N[C@@H](CCCCN)C(=O)N2)NC(=O)[C@H](CSSC[C@@H](C(=O)N[C@@H](CCCCN)C(=O)N[C@@H](Cc2ccc(O)cc2)C(=O)N[C@H](C(N)=O)C(C)C)NC(=O)[C@H](Cc2c[nH]c4ccccc24)NC(=O)[C@H](CCCCN)NC(=O)[C@H](Cc2cnc[nH]2)NC(=O)[C@H]([C@@H](C)O)NC(=O)[C@H](CCCNC(=N)N)NC(=O)[C@H](CO)NC3=O)NC(=O)[C@H](CCCCN)NC(=O)[C@H](CC(=O)O)NC(=O)[C@H](CC(N)=O)NC(=O)[C@H](CC(=O)O)NC(=O)[C@@H]2CCCN2C1=O (H-DCLGFMRKCIPDNDKCCRPNLVCSRTHKWCKYV-NH2; disulfide 2-17, 9-23, 16-30)	< 5.30
CC[C@H](C)[C@@H]1NC(=O)[C@@H]2CSSC[C@@H]3NC(=O)[C@H](C(C)C)NC(=O)[C@H](CC(C)C)NC(=O)[C@H](CC(N)=O)NC(=O)[C@@H]4CCCN4C(=O)[C@H](CCCNC(=N)N)NC(=O)[C@H](CSSC[C@H](NC(=O)[C@@H](N)CC(=O)O)C(=O)N[C@@H](CC(C)C)C(=O)NCC(=O)N[C@@H](Cc4ccccc4)C(=O)N[C@@H](CCSC)C(=O)N[C@@H](CCCNC(=N)N)C(=O)N[C@@H](CCCCN)C(=O)N2)NC(=O)[C@H](CSSC[C@@H](C(=O)N[C@@H](CCCCN)C(=O)N[C@@H](Cc2ccc(O)cc2)C(=O)N[C@@H](Cc2c[nH]c4ccccc24)C(=O)N[C@@H](Cc2ccccc2)C(N)=O)NC(=O)[C@H](Cc2c[nH]c4ccccc24)NC(=O)[C@H](CCCCN)NC(=O)[C@H](Cc2c[nH]cn2)NC(=O)[C@H]([C@@H](C)O)NC(=O)[C@H](CCCNC(=N)N)NC(=O)[C@H](CO)NC3=O)NC(=O)[C@H](CCCCN)NC(=O)[C@H](CC(=O)O)NC(=O)[C@H](CC(N)=O)NC(=O)[C@H](CC(=O)O)NC(=O)[C@@H]2CCCN2C1=O (H-DCLGFMRKCIPDNDKCCRPNLVCSRTHKWCKYWF-NH2; disulfide 2-17, 9-23, 16-30)	< 5.30
CSCC[C@@H]1NC(=O)[C@H](Cc2ccccc2)NC(=O)CNC(=O)[C@H](CC(C)C)NC(=O)[C@@H](NC(=O)[C@@H](N)CC(=O)O)CSSC[C@@H]2NC(=O)[C@@H]3CSSC[C@@H](C(=O)N[C@@H](CCCCN)C(=O)N[C@@H](Cc4ccc(O)cc4)C(=O)N[C@H](C(=O)N[C@@H](Cc4ccccc4)C(N)=O)C(C)C)NC(=O)[C@H](Cc4c[nH]c5ccccc45)NC(=O)[C@H](CCCCN)NC(=O)[C@H](Cc4cnc[nH]4)NC(=O)[C@H]([C@@H](C)O)NC(=O)[C@H](CCCNC(=N)N)NC(=O)[C@H](CO)NC(=O)[C@H](CSSC[C@H](NC(=O)[C@H](CCCCN)NC(=O)[C@H](CCCNC(=N)N)NC1=O)C(=O)N[C@@H](Cc1ccccn1)C(=O)N1CCC[C@H]1C(=O)N[C@@H](CC(=O)O)C(=O)N[C@@H](CC(N)=O)C(=O)N[C@@H](CC(=O)O)C(=O)N[C@@H](CCCCN)C(=O)N3)NC(=O)[C@H](C(C)C)NC(=O)[C@H](CC(C)C)NC(=O)[C@H](CC(N)=O)NC(=O)[C@@H]1CCCN1C(=O)[C@H](CCCNC(=N)N)NC2=O	< 5.30
CC[C@H](C)[C@@H]1NC(=O)[C@@H]2CSSC[C@@H]3NC(=O)[C@H](C(C)C)NC(=O)[C@H](CC(C)C)NC(=O)[C@H](CC(N)=O)NC(=O)[C@@H]4CCCN4C(=O)[C@H](CCCNC(=N)N)NC(=O)[C@H](CSSC[C@H](NC(=O)[C@@H](N)CC(=O)O)C(=O)N[C@@H](CC(C)C)C(=O)NCC(=O)N[C@@H](Cc4ccccc4)C(=O)N[C@@H](CCSC)C(=O)N[C@@H](CCCNC(=N)N)C(=O)N[C@@H](CCCCN)C(=O)N2)NC(=O)[C@H](CSSC[C@@H](C(=O)N[C@@H](CCCCN)C(=O)N[C@@H](Cc2ccc(O)cc2)C(=O)N[C@H](C(=O)N[C@@H](Cc2ccccc2)C(N)=O)C(C)C)NC(=O)[C@H](Cc2c[nH]c4ccccc24)NC(=O)[C@H](CCCCN)NC(=O)[C@H](Cc2cnc[nH]2)NC(=O)[C@H]([C@@H](C)O)NC(=O)[C@H](CCCCN)NC(=O)[C@H](CO)NC3=O)NC(=O)[C@H](CCCCN)NC(=O)[C@H](CC(=O)O)NC(=O)[C@H](CC(N)=O)NC(=O)[C@H](CC(=O)O)NC(=O)[C@@H]2CCCN2C1=O (H-DCLGFMRKCIPDNDKCCRPNLVCSKTHKWCKYVF-NH2; disulfide 2-17, 9-23, 16-30)	< 5.30
CC[C@H](C)[C@@H]1NC(=O)[C@@H]2CSSC[C@@H]3NC(=O)[C@H](C(C)C)NC(=O)[C@H](CC(C)C)NC(=O)[C@H](CC(N)=O)NC(=O)[C@@H]4CCCN4C(=O)[C@H](CCCNC(=N)N)NC(=O)[C@H](CSSC[C@H](NC(=O)[C@@H](N)CC(=O)O)C(=O)N[C@@H](CC(C)C)C(=O)NCC(=O)N[C@@H](Cc4ccccc4)C(=O)N[C@@H](CCSC)C(=O)N[C@@H](CCCNC(=N)N)C(=O)N[C@@H](CCCCN)C(=O)N2)NC(=O)[C@H](CSSC[C@@H](C(=O)N[C@@H](CCCCN)C(=O)N[C@@H](Cc2ccc(O)cc2)C(=O)N[C@H](C(=O)N[C@@H](Cc2ccccc2)C(N)=O)C(C)C)NC(=O)[C@H](Cc2c[nH]c4ccccc24)NC(=O)[C@H](CCCCN)NC(=O)[C@H](Cc2c[nH]cn2)NC(=O)[C@H]([C@@H](C)O)NC(=O)[C@H](CCCNC(=N)N)NC(=O)[C@H](CO)NC3=O)NC(=O)[C@H](CCC(=O)O)NC(=O)[C@H](CC(=O)O)NC(=O)[C@H](CC(N)=O)NC(=O)[C@H](CC(=O)O)NC(=O)[C@@H]2CCCN2C1=O (H-DCLGFMRKCIPDNDECCRPNLVCSRTHKWCKYVF-NH2; disulfide 2-17, 9-23, 16-30)	< 5.30
